Measurements: ChEMBL document CHEMBL1139389, “Discovery of the Poly(ADP-ribose) polymerase (PARP) inhibitor 2-[(R)-2-methylpyrrolidin-2-yl]-1H-benzimidazole-4-carboxamide (ABT-888) for the treatment of cancer” (J Med Chem, 2009)

What was measured:
[1] = Half life in CD1 mouse at 3 mg/kg, iv; assay type: ADME, organism-based; parameters: dose 3 mg/kg, route intravenous; details: in vivo
Procedure, shortened: (§1)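 Mouse PK: oral dose 10 mg/kg in 2.5% EtOH, 1 drop Tween-80, 25% PEG400 in PBS; iv dose 3 mg/kg in 2.5% EtOH, 5% DMSO, 1 drop Tween-80, 25% PEG400 in PBS. Oral bioavailability, iv half-life, oral AUC and Cmax derived from plasma profiles.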

[2] = AUC in CD1 mouse at 10 mg/kg, po; assay type: ADME, organism-based; parameters: dose 10 mg/kg, route oral; details: plasma; procedure, shortened: as §1
[3] = Oral bioavailability in CD1 mouse at 10 mg/kg; assay type: ADME, organism-based; details: in vivo; procedure, shortened: as §1
[4] = Cmax in CD1 mouse at 10 mg/kg, po; assay type: ADME, organism-based; parameters: dose 10 mg/kg, route oral; details: in vivo; procedure, shortened: as §1
[5] = molecular target: Poly [ADP-ribose] polymerase 2 (Homo sapiens, UniProt Q9UGN5); test: Inhibition of human recombinant PARP2
Sequence of Poly [ADP-ribose] polymerase 2 (Q9UGN5 whole entry): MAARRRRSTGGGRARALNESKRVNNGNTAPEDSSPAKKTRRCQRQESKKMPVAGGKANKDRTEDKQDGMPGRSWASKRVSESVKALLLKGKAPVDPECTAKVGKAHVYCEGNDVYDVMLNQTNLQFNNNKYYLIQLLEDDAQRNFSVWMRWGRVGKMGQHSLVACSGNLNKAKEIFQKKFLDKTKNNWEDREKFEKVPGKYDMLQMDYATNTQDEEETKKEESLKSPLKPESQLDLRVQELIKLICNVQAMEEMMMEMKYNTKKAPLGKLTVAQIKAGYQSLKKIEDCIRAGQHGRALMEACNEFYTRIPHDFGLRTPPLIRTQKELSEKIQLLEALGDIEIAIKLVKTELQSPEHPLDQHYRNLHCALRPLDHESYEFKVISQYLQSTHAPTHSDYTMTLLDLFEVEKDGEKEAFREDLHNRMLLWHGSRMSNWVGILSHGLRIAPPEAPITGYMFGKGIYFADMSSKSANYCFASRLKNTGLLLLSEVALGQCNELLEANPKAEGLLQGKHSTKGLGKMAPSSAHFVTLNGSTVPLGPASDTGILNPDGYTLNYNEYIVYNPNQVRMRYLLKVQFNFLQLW

half-life [1] [h]	AUC [2] [ng·h/mL]	bioavailability [3] [%]	Cmax [4] [ng/mL]	Ki [5] [nM]	SMILES
1.5	1500	93	500	–	CC1(c2nc3c(C(N)=O)cccc3[nH]2)CCCCN1 (stereo not given)
–	–	–	–	2	CC1(c2nc3c(C(N)=O)cccc3[nH]2)CCNC1 (stereo not given)
